Measurements published in article PMC5771882 (Biochemistry, 2017).

Key:
recombinant DGKα [1] = biological target: T1, recombinant DGKα (Rattus norvegicus, UniProt P51556); test: LC–MS quantitative chemical proteomic assay; format: binding
HSP70-1A/B = HSP70-1A/B (Homo sapiens, UniProt P0DMV8); test: LC–MS quantitative chemical proteomic assay; format: binding; details: ATP 1 mM
BRAF = BRAF (Homo sapiens, UniProt P15056); test: LC–MS quantitative chemical proteomic assay; format: binding; details: ATP 1 mM
Chain of BRAF (P15056 whole entry): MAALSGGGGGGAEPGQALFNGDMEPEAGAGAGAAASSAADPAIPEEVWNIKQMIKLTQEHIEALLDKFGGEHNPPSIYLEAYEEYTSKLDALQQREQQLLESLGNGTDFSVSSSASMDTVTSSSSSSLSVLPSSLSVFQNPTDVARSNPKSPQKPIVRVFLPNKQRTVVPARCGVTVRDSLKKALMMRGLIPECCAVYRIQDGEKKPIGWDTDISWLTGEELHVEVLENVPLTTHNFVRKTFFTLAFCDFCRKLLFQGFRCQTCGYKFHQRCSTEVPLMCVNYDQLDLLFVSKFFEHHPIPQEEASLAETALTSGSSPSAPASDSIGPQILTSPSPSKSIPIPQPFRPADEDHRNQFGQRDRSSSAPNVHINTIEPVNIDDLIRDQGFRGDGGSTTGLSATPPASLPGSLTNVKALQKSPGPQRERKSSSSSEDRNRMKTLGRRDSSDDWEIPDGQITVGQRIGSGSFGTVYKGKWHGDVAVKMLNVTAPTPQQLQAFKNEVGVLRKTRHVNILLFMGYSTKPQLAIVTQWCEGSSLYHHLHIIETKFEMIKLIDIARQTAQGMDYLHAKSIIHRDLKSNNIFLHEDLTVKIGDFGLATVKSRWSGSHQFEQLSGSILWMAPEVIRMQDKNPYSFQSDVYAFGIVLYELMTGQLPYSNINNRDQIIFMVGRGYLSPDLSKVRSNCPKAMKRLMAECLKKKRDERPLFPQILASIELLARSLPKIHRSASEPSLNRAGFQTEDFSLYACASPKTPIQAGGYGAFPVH

recombinant DGKα [2] = biological target: T1, recombinant DGKα; test: DAG phosphorylation substrate assay; format: biochemical; details: DGKα-overexpressed HEK293T soluble proteomes
Summary of the method: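 IC50 derived from a dose–response curve of DAG phosphorylation by recombinant DGKα across a range of test compound concentrations. Data are means ± standard error of the mean of two biological replicates, and a 95% confidence interval is given for the IC50.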

T1 sequence (P51556 whole entry): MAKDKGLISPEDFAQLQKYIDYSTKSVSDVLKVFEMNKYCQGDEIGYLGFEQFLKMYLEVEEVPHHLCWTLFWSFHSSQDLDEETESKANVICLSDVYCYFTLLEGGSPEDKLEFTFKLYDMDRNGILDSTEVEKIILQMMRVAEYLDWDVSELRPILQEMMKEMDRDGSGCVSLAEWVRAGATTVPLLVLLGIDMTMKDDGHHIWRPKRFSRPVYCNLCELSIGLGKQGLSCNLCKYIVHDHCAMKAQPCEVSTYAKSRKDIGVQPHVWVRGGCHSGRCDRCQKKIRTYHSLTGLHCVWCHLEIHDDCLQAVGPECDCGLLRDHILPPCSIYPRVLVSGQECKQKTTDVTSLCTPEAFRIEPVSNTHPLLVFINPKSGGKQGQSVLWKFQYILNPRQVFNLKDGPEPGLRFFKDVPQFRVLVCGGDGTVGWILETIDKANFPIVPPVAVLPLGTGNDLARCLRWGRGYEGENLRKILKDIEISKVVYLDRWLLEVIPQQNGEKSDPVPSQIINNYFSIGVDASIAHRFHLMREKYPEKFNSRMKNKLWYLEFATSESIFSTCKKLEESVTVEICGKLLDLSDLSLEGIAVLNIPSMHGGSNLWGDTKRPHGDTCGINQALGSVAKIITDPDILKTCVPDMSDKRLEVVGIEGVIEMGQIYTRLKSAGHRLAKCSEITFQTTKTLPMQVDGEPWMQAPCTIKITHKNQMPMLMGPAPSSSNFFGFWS
Chain of HSP70-1A/B (P0DMV8 whole entry): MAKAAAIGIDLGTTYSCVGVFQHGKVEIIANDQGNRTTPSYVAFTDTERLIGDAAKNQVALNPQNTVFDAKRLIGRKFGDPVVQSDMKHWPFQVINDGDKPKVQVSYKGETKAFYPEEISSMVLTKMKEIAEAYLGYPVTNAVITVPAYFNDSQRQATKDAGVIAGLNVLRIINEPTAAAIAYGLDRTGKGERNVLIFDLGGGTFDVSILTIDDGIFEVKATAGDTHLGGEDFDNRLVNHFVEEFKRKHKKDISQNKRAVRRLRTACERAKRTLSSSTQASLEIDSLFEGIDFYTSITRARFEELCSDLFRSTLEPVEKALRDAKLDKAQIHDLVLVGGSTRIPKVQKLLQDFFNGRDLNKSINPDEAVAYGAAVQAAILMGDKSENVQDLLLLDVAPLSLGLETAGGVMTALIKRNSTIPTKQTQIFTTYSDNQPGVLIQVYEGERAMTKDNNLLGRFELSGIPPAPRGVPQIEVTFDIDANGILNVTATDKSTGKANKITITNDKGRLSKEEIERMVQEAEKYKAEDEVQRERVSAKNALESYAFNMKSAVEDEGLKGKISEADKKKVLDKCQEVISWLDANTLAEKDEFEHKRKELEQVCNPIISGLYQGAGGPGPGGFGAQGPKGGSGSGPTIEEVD

blockade of probe labeling at primary ATP-binding sites (DAGKc/DAGKa) (recombinant DGKα [1]; RLM001 10 mM, ATP 1 mM) | SILAC ratio (SR), C1-binding site (recombinant DGKα [1]; free ATP (1 mM)) | SILAC ratio (SR), HSP70-1A K56/HSP70-1B K56 (HSP70-1A/B) | SILAC ratio (SR), BRAF (BRAF) | blockade of recombinant DGKα catalytic activity (recombinant DGKα [2]) | SMILES
near-complete blockade of probe labeling | ~ 2 | > 5 | > 5 | – | Nc1ncnc2c1ncn2[C@@H]1O[C@H](COP(=O)(O)OP(=O)(O)OP(=O)(O)O)[C@@H](O)[C@H]1O [ATP]
– | – | – | – | blockade of catalytic activity | Cc1nc2sccn2c(=O)c1CCN1CCC(=C(c2ccccc2)c2ccc(F)cc2)CC1 [R59022]
– | – | – | – | blockade of catalytic activity | Cc1nc2sccn2c(=O)c1CCN1CCC(=C(c2ccc(F)cc2)c2ccc(F)cc2)CC1 [ritanserin]
